Values after ≈ are worked out from the molar mass of the structure shown.
Assays:
Staphylococcus aureus [1] = test: Bacteriostatic activity against intracellular beta-lactamase negative methicillin-susceptible Staphylococcus aureus ATCC 25923 infected in activated human THP-1 cells assessed as decrease in bacterial growth after 24 hrs at pH 7.4; type: functional
Outline: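 THP-1 cells activated by 24-h culture with phorbol myristate acetate 2 mg/liter, then infected like unactivated THP-1. Cloxacillin dose range in mg/liter for 24 h. CFU per mg cell protein relative to the original inoculum, n = 3. Emin and Emax extrapolated from a Hill fit (slope 1), with EC50 as total drug; static concentration by graphical interpolation.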

Staphylococcus aureus [2] = test: Antimicrobial activity against hospital acquired methicillin-resistant Staphylococcus aureus HMC546 infected in human THP-1 cells assessed as increase in bacterial count from original inoculum at low compound concentration after 24 hrs at pH 5.5; type: functional
Outline: (§1)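 Bacteria phagocytosed by unactivated human THP-1 macrophages, then incubated 24 h with extracellular antibiotic at about 0.01× to 100× the pH 5.5 broth MIC. CFU per mg cell protein counted against the original inoculum, n = 3. A Hill-equation fit (slope factor 1) gave Emin and Emax, extrapolated to infinitely low and high concentration, and EC50. Static concentration was graphically interpolated.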

Staphylococcus aureus [3] = test: Antimicrobial activity against intracellular hospital acquired methicillin-resistant Staphylococcus aureus ATCC 33591 infected in human Calu3 cells assessed as decrease in bacterial count from original inoculum at high compound concentration after 24 hrs at pH 7.4; type: functional, Calu-3
Outline: (§2)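 Primary human skin keratinocytes or Calu-3 bronchial epithelial cells, given an inoculum of 5 × 10⁷ to 1 × 10⁸ bacteria/ml and 2 h for internalization. Post-phagocytosis load 1.5 × 10⁶ to 3.0 × 10⁶ CFU per mg cell protein. Cloxacillin dose range in mg/liter for 24 h, n = 3. Hill-derived Emin, Emax and EC50; static concentration interpolated.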

[4] = Chemical stability of the compound assessed as compound remaining after 24 hrs in PBS buffer by HPLC analysis at pH 7.4; type: physicochemical; details: read-out: Activity
Outline: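 Drug at 50 mg/liter initial concentration incubated 24 h at 37°C in buffered medium at pH 7.4 or 5.5. Remaining drug measured by HPLC signal disappearance; mobile phase 25 mM phosphate buffer pH 6.7 with acetonitrile (75:25).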

Staphylococcus aureus [5] = test: Antimicrobial activity against Panton-valentine leukocidin positive community acquired methicillin-resistant Staphylococcus aureus NRS192 obtained from patient with pneumonia and septic arthritis by broth microdilution method at pH 7.4; type: functional
Outline: (§3)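 Minimal inhibitory concentration by broth microdilution at pH 7.4, read in mg/liter. The MRSA genotype was confirmed by mecA PCR, and the SCCmec subgroup was assigned by multiplex PCR.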

Staphylococcus aureus [6] = test: Bacteriostatic activity against intracellular beta-lactamase negative methicillin-susceptible Staphylococcus aureus ATCC 25923 infected in human keratinocytes assessed as decrease in bacterial growth after 24 hrs at pH 7.4; type: functional
Outline: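 Primary human skin keratinocytes or Calu-3 bronchial epithelial cells infected with MSSA ATCC 25923 at 5 × 10⁷ to 1 × 10⁸ bacteria/ml, 2 h internalization. Postphagocytosis inoculum 1.5 × 10⁶ to 3.0 × 10⁶ CFU/mg protein. Cloxacillin concentration range for 24 h; CFU/mg protein change vs. inoculum (n = 3). Hill fit gives Emin/Emax; static concentration by graphical interpolation.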

Staphylococcus aureus [7] = test: Antimicrobial activity against hospital acquired methicillin-resistant Staphylococcus aureus N4120210 obtained from urinary tract infection of patient infected in human THP-1 cells assessed as decrease in bacterial count from original inoculum at high compound concentration after 24 hrs at pH 5.5; type: functional, Urine; outline: as §1
Staphylococcus aureus [8] = test: Antimicrobial activity against hospital acquired methicillin-resistant and […] Staphylococcus aureus VRS2 obtained from patient with wound, skin and soft tissue infection by broth microdilution method at pH 5.5; type: functional
Staphylococcus aureus [9] = test: Antimicrobial activity against constitutive beta-lactamase negative methicillin-resistant Staphylococcus aureus COL NRS100 infected in human THP-1 cells assessed as decrease in bacterial count from original inoculum at high compound concentration after 24 hrs at pH 5.5; type: functional; outline: as §1
Staphylococcus aureus [10] = test: Antimicrobial activity against hospital acquired methicillin-resistant and vancomycin-intermediate Staphylococcus aureus VRS2 obtained from wound, skin and soft tissue infection of patient infected in human THP-1 cells assessed as decrease in bacterial growth after 24 hrs at pH 5.5; type: functional, cell-based; details: VRS2, THP-1, 24 h
Outline: (§4)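 Human THP-1 macrophages infected with each S. aureus strain. Cloxacillin added extracellularly at about 0.01× to 100× the broth MIC measured at pH 5.5, with gentamicin 0.5 mg/liter to stop extracellular growth. Incubated 24 h. CFU counted per mg cell protein as change from the post-phagocytosis inoculum, n = 3. Emin, Emax and EC50 from a Hill fit; static concentration by graphical interpolation.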

Staphylococcus aureus [11] = test: Bacteriostatic activity against hospital acquired methicillin-resistant and vancomycin-intermediate Staphylococcus aureus VRS2 infected in human THP-1 cells assessed as decrease in bacterial growth after 24 hrs at pH 5.5; type: functional; outline: as §4
Staphylococcus aureus [12] = test: Antimicrobial activity against beta-lactamase negative methicillin-susceptible Staphylococcus aureus ATCC 25923 infected in human THP-1 cells assessed as increase in bacterial count from original inoculum at low compound concentration after 24 hrs at pH 5.5; type: functional
Outline: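 MSSA ATCC 25923 phagocytized by unactivated THP-1 macrophages; extracellular antibiotic from about 0.01× to 100× the broth MIC at pH 5.5, with gentamicin 0.5 mg/liter to block extracellular growth. CFU per mg cell protein counted at 24 h vs. original inoculum (n = 3). A Hill equation (slope factor 1) gives Emin/Emax, extrapolated to infinitely low/high concentration. Static concentration is read by graphical interpolation.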

Staphylococcus aureus [13] = test: Antimicrobial activity against intracellular beta-lactamase negative methicillin-susceptible Staphylococcus aureus ATCC 25923 infected in human Calu3 cells assessed as decrease in bacterial count from original inoculum at high compound concentration after 24 hrs at pH 7.4; type: functional, Calu-3; outline: as §2
Staphylococcus aureus [14] = test: Antimicrobial activity against hospital acquired methicillin-resistant Staphylococcus aureus HMC546 infected in human THP-1 cells assessed as decrease in bacterial growth after 24 hrs at pH 5.5; type: functional, organism-based; details: HMC546, THP-1, 24 h; outline: as §1
Staphylococcus aureus [15] = test: Antimicrobial activity against beta-lactamase negative methicillin-susceptible Staphylococcus aureus ATCC 25923 infected in human THP-1 cells assessed as increase in bacterial count from original inoculum at low compound concentration after 24 hrs at pH 7.4; type: functional
Staphylococcus aureus [16] = test: Bacteriostatic activity against constitutive beta-lactamase negative methicillin-resistant Staphylococcus aureus COL NRS100 infected in human THP-1 cells assessed as decrease in bacterial growth after 24 hrs at pH 5.5; type: functional; outline: as §4
Staphylococcus aureus [17] = test: Antimicrobial activity against hospital acquired methicillin-resistant Staphylococcus aureus N4120032 obtained from wound infection of patient by broth microdilution method at pH 7.4; type: functional; outline: as §3
Staphylococcus aureus [18] = test: Antimicrobial activity against intracellular beta-lactamase negative methicillin-susceptible Staphylococcus aureus ATCC 25923 infected in activated human THP-1 cells assessed as increase in bacterial count from original inoculum at low compound concentration after 24 hrs at pH 7.4; type: functional
Staphylococcus aureus [19] = test: Antimicrobial activity against Panton-valentine leukocidin positive community acquired methicillin-resistant Staphylococcus aureus NRS192 obtained from patient with pneumonia and septic arthritis infected in human THP-1 cells assessed as decrease in bacterial count from original inoculum at high compound concentration after 24 hrs at pH 5.5; type: functional; outline: as §1
Staphylococcus aureus [20] = test: Antimicrobial activity against hospital acquired methicillin-resistant Staphylococcus aureus ATCC 33591 infected in human THP-1 cells assessed as decrease in bacterial growth after 24 hrs at pH 5.5; type: functional, organism-based; details: ATCC 33591, THP-1, 24 h; outline: as §1

## Cc1onc(-c2ccccc2Cl)c1C(=O)N[C@@H]1C(=O)N2[C@@H]1SC(C)(C)[C@@H]2C(=O)O [CLOXACILLIN]
Staphylococcus aureus [1]
  Activity: 1.3 mg/L
Staphylococcus aureus [2]
  log10cfu: 2.06
Staphylococcus aureus [3]
  log10cfu: 0.93
[4]
  remaining at 24 h: 97.8%
Staphylococcus aureus [5]
  MIC: 1 µg/mL (≈ 2.29 µM)
Staphylococcus aureus [6]
  Activity: 1.1 mg/L
Staphylococcus aureus [7]
  log10cfu: 0.63
Staphylococcus aureus [8]
  MIC: 0.06 µg/mL (≈ 0.138 µM)
Staphylococcus aureus [9]
  log10cfu: 0.78
Staphylococcus aureus [10]
  EC50: 3.63 ×MIC
Staphylococcus aureus [11]
  Activity: 8.12 mg/L
Staphylococcus aureus [12]
  log10cfu: 1.96
Staphylococcus aureus [13]
  log10cfu: 0.99
Staphylococcus aureus [14]
  EC50: 5.67 ×MIC
Staphylococcus aureus [15]
  log10cfu: 1.79
Staphylococcus aureus [16]
  Activity: 8.31 ×MIC
Staphylococcus aureus [17]
  MIC: 1 µg/mL (≈ 2.29 µM)
Staphylococcus aureus [18]
  log10cfu: 3.05
Staphylococcus aureus [19]
  log10cfu: 0.68
Staphylococcus aureus [20]
  EC50: 4.25 ×MIC
